# Measurements published in PubChem BioAssay.
# Activity calls are given as the source filed them.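 Rule for the calls, unless noted: active = viability at or under a set limit in both replicates, limit being median viability minus 3 SD (cut at about 48% in these data, passing the limit was not always enough); inconclusive = at or under the limit in just one replicate; inactive = at or above the limit in both replicates.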
# How the values were obtained:
# [1] = HUVEC growth inhibition – cell-based, human, primary screen (AID 575;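 active = viability at or below 30% in both replicate assays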;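 note: 100% = median of untreated cell wells with 0.1% DMSO on each plate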); settings: HUVEC proliferation, CellTiter-Glo luminescence, 72 h; at 10 µM; stronger effect = lower value
# Method in brief: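 Material: primary human umbilical vein endothelial cells / Schedule: 72 h exposure, 37 °C, 5% CO2, 30 min RT equilibration / Signal: ATP-based CellTiter-Glo luminescent read / Read-out basis: percent of median DMSO-control luminescence / Control set: 32 DMSO-only cell-control wells (high), 32 MePR drug-control wells (low) per plate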
# [2] = H69AR cell proliferation blockers – human, duplicate replicates, primary screen (AID 580); settings: H69AR lung tumor cells viability, ATP luminescence, 72 h; at 10 µM; stronger effect = lower value;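 note: 100% = mean luminescence of untreated wells and 0% = no signal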
# [3] = MRP1 drug-resistance reversers in H69AR cells – cell-based, doxorubicin co-treatment, pilot screen (AID 601;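 active = viability loss from added drug above about 55%, and viability with drug at most 40%, in both replicates, limit read from the data, passing the limit was not always enough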); settings: CellTiter-Glo, 72 h, at 10 µM; for differential viability (reversal): stronger effect = higher value
# [4] = yeast transport mutant growth inhibition pilot in 384-well plates, post-Golgi transport modulator project (AID 636; in the data active = inhibition above about 31%); settings: absorbance 615 nm, about 18 h, stronger effect = higher value
# [5] = growth suppression of yeast trafficking mutant, preliminary HTS, modulators of trafficking downstream of Golgi apparatus project, 1536-format plate, OD 615 nm (AID 637; in the data active = inhibition above about 30%); settings: yeast transport mutant growth, absorbance 615 nm, 18 h; stronger effect = higher value
# [6] = H69AR cells + 2 uM doxorubicin, measured here: viability with 2 uM doxorubicin, stronger effect = lower value
# [7] = H69AR cells, compound alone cytotoxicity
Compound,viability [1],viability [2],differential viability (reversal) ([3]; H69AR cells + 2 uM doxorubicin),"viability [3, 6]","viability [3, 7]",inhibition [4],inhibition [5]
O=C(CC1CCCCC1)NCc1ccccn1,92.2% (inactive),95.8% (inactive),12.9% (inactive),82.9%,95.8%,-3.42% (inactive),-6.67% (inactive)
c1ccc(CNC2=NCCC2)nc1,102% (inactive),101% (inactive),3.93% (inactive),96.8%,101%,-0.91% (inactive),-7.46% (inactive)
CCCC(=O)Nc1ccccc1-c1nnn(CC(=O)Nc2ccc(OC)cc2)n1,73.8% (inactive),83.1% (inactive),-14.1% (inactive),97.2%,83.1%,-3.33% (inactive),5.4% (inactive)
CCCN(CCC)c1nc2ccccc2n2c(C)nnc12,85.3% (inactive),81.1% (inactive),-4.65% (inactive),85.8%,81.1%,-1.45% (inactive),8.1% (inactive)
CCOc1cc(C)c(C(C)C)cc1S(=O)(=O)N1CCN(C)CC1,96.1% (inactive),96.2% (inactive),2.99% (inactive),93.2%,96.2%,1.84% (inactive),-5.71% (inactive)
CCN1CCN(C(=O)c2cn(CCOC)c(=O)c3c2c2ccccc2n3C)CC1,106% (inactive),90.6% (inactive),-2.77% (inactive),93.4%,90.6%,-2.86% (inactive),-5.4% (inactive)
CN1/C(=C\C(=O)Nc2cccnc2)c2ccccc2CC1(C)C,99.3% (inactive),86.5% (inactive),-4.08% (inactive),90.6%,86.5%,-4.4% (inactive),-0.95% (inactive)
COc1ccc(CN(C)CC(=O)c2c(N)n(Cc3ccccc3)c(=O)n(C)c2=O)c(OC)c1,96.4% (inactive),93.9% (inactive),10.3% (inactive),83.6%,93.9%,-3.25% (inactive),6.51% (inactive)
O=C(CCSc1nc(-c2ccco2)cc(C(F)(F)F)n1)NCCc1ccccc1,80.7% (inactive),79% (inactive),-15.4% (inactive),94.4%,79%,-4.53% (inactive),1.11% (inactive)
COc1ccc2c(c1)CCc1c(C(=O)N3CC4(C)CC3CC(C)(C)C4)noc1-2 (configuration not stated),52.3% (inactive),75.1% (inactive),0.855% (inactive),74.3%,75.1%,-2.34% (inactive),-3.02% (inactive)
COc1ccccc1-c1c(C)nn2c(C)c(C(C)=O)cnc12,111% (inactive),94.3% (inactive),10.3% (inactive),84%,94.3%,-6.1% (inactive),1.27% (inactive)
Cc1ccc(S(=O)(=O)NC(C(=O)OCC(=O)NC2CCS(=O)(=O)C2)C(C)C)cc1 (configuration not stated),98.1% (inactive),92.9% (inactive),0.03% (inactive),92.8%,92.9%,-1.69% (inactive),0.63% (inactive)
CCCC(C)C1C(C#N)=C(N)Oc2cc(C)oc(=O)c21 (configuration not stated),98.4% (inactive),85.7% (inactive),-6.91% (inactive),92.6%,85.7%,-2.5% (inactive),4.76% (inactive)
O=C(O)Cn1nc2ccccc2n1,108% (inactive),93.9% (inactive),3.65% (inactive),90.3%,93.9%,-4% (inactive),8.73% (inactive)
O=C(c1cnn2c1NC(c1ccco1)CC2C(F)(F)F)N1CCN(c2cccc(Cl)c2)CC1 (configuration not stated),48.7% (inactive),9.38% (active),-61.4% (inactive),70.8%,9.38%,-6% (inactive),-2.22% (inactive)
CC(C(=O)N1c2ccc(F)cc2CCC1C)N1C(=O)c2ccccc2C1=O (configuration not stated),114% (inactive),91.3% (inactive),11.5% (inactive),79.8%,91.3%,-5.26% (inactive),8.73% (inactive)
CC(=O)c1cc(-c2ccccc2)n(CC(=O)N2CCN(C3CCCC3)CC2)c1C,98.7% (inactive),80.5% (inactive),-0.095% (inactive),80.6%,80.5%,-5.58% (inactive),0.95% (inactive)
COc1ccc(CN2C(=O)c3ccccc3C2C(=O)NC2CCCC2)c(OC)c1 (configuration not stated),104% (inactive),86.2% (inactive),1.22% (inactive),84.9%,86.2%,0.53% (inactive),-4.6% (inactive)
Cc1nc(SCC(=O)c2c[nH]c3ccccc23)n[nH]1,81.1% (inactive),95.9% (inactive),14.5% (inactive),81.4%,95.9%,-7.5% (inactive),-0.32% (inactive)
O=C(Nc1ccc(Cc2ccncc2)cc1)C1CC1,88.2% (inactive),99.5% (inactive),17.4% (inactive),82.1%,99.5%,-2.21% (inactive),1.75% (inactive)
CC(C)Cc1nc2oc3c(N4CCN(CCO)CC4)ncnc3c2c2c1CCCC2,52.4% (inactive),42.6% (active),-12.1% (inactive),54.7%,42.6%,-0.26% (inactive),-6.33% (inactive)
